From paper PMC12169410 (Epilepsia, 2025)
Several values for one entry are separate records, joined by “and”; a condition that tells them apart may be missing. Equal values may be shown once.

What was measured:
Type in all cases: in vivo
[1] = test system: Genetic Absence Epilepsy Rat from Strasbourg (GAERS); assay: GAERS model, spontaneous spike-and-wave discharges; conditions: 3 mg/kg oral; discharges increased progressively afterwards
In short: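 Adult male GAERS rats (4–8 months) had frontal and parietal cortical EEG recorded while freely moving. […] SWDs were counted over a 20-min baseline (−25 to −5 min) and in 20-min epochs from 10 to 130 min post-dose. Analysis: mixed-model repeated-measures ANOVA with Dunnett vs vehicle; ED50 from a variable-slope curve fit of overall rate as % baseline.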

[2] = test system: amygdala kindled Wistar rats; assay: Amygdala kindled rat seizure model; conditions: 16 mg/kg orally, 60 min prior to stimulation
In short: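 Male Wistar rats had electrodes implanted under isoflurane with carprofen (5 mg/kg s.c.). Each treatment ran over 2 days with a 2-day washout. Day 1: oral vehicle (0.5% methylcellulose), then stimulation 60 or 120 min later. […] Seizures were scored on the Racine scale (0–5), and amygdala and cortical EEG afterdischarge duration was analysed off-line. Statistics: Wilcoxon test (severity) and paired t test (afterdischarge) vs baseline.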

[3] = test system: CF‐1 mice; assay: Mouse fixed-speed rotarod test of minimal motor impairment; conditions: 1 mg/kg i.p.
In short: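 Mice were tested on a fixed-speed rotarod at 6 rpm immediately before 6 Hz stimulation at 32 or 44 mA. A mouse falling off 3 times within 1 min was scored impaired. The experimenter was blinded to treatment.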

[4] = test system: CF‐1 mice, 6 Hz psychomotor seizure; assay: Mouse 6 Hz seizure test; conditions: 1 mg/kg i.p., 0.25 h pretreatment

## CN1C(=O)CN=C(c2ccccc2)c2cc(Cl)ccc21 [Diazepam]
[1]
  Effect on SWDs in the first epoch (10–30 min): rapid and almost complete elimination of SWDs
[2]
  Change in mean afterdischarge duration in the amygdala vs baseline: −69%
  Change in mean afterdischarge duration in the cortex vs baseline: −75%
  Change in mean seizure severity score (Racine scale) vs baseline: −3.7
[3]; immediately prior to 6 Hz 32 mA stimulation
  Rotarod impairment (mice impaired/tested), 32 mA group: 0/10
[3]; immediately prior to 6 Hz 44 mA stimulation
  Rotarod impairment (mice impaired/tested), 44 mA group: 0/10
[4]; 32 mA
  Seizure protection 32 mA (mice protected/tested): 10/10
[4]; 44 mA
  Seizure protection 44 mA (mice protected/tested): 3 of 10 and 3/10
